In ChEMBL document CHEMBL4715748, “Synthesis and biological investigation of new equatorial (β) stereoisomers of 3-aminotropane arylamides with atypical antipsychotic profile” (Bioorg Med Chem, 2016):

Tests used:
D(2) dopamine receptor = D(2) dopamine receptor (Rattus norvegicus, UniProt P61169); assay: Displacement of [3H] Spiperone from rat striatum dopamine D2 receptor measured after 30 mins by liquid scintillation counter method
Procedure, shortened: (§1)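 Competition binding in rat brain tissue membranes against D2, 5-HT1A and 5-HT2A sites; Ki reported as mean ± S.E.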

[1] = biological target: T1, 5-hydroxytryptamine receptor 1A (Rattus norvegicus, UniProt P19327); assay: Displacement of [3H]-8-OH-DPAT from rat cerebral cortex 5HT1A receptor measured after 15 mins by liquid scintillation counter method
T1 sequence (P19327 whole entry): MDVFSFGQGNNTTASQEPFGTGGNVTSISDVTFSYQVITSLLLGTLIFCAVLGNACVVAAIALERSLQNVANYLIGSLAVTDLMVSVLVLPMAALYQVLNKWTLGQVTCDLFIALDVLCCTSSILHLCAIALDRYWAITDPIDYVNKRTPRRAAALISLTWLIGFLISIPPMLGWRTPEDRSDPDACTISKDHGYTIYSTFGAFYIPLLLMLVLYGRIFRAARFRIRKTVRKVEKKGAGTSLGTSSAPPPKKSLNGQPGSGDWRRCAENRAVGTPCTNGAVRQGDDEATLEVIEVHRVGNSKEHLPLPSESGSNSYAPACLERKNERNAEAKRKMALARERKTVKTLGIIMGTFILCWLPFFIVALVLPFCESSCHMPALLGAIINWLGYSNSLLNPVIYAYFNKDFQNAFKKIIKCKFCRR

[2] = biological target: 5-hydroxytryptamine receptor 2A (Rattus norvegicus, UniProt P14842); assay: Displacement of [3H]-ketanserin from rat cerebral cortex 5HT2A receptor measured after 20 mins by liquid scintillation counter method; procedure, shortened: as §1
Chain of 5-hydroxytryptamine receptor 2A (P14842 whole entry): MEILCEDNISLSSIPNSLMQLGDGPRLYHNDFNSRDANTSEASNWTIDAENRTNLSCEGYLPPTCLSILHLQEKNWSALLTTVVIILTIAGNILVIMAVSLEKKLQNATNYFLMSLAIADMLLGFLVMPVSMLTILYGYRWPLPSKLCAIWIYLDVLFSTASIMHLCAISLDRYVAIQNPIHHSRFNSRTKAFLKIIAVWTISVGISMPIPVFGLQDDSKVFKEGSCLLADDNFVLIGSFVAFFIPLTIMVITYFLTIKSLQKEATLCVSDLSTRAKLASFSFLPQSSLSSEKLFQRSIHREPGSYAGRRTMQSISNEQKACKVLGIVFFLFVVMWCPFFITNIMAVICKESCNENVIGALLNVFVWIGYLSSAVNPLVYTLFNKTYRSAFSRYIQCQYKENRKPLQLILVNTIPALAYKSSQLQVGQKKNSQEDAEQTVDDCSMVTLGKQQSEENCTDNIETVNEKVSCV

Mus musculus [3] = assay: Effect on 8-OH-DPAT-induced hypothermia in Swiss albino mouse assessed as change in rectal body temperature at 20 mg/kg, ip pretreated with compound for 45 mins followed by 8-OH-DPAT challenge and measured after 60 min by thermometer (reference value: -0.66 to -0.5 degreeC); type: functional, organism-based; conditions: time 105.0 min
Mus musculus [4] = assay: Effect on 8-OH-DPAT-induced hypothermia in Swiss albino mouse assessed as change in rectal body temperature at 10 mg/kg, ip pretreated with compound for 45 mins followed by 8-OH-DPAT challenge and measured after 45 min by thermometer (reference value: -1.04 to -0.78 degreeC); type: functional, organism-based; conditions: time 90.0 min
[5] = Effect on body temperature in Swiss Albino mouse assessed as rectal body temperature at 20 mg/kg, ip measured after 120 mins by thermometer (reference value: 0.15 to 1.11 degreeC); type: ADME, organism-based; conditions: in vivo, 2 h
[6] = Effect on body temperature in Swiss Albino mouse assessed as rectal body temperature at 20 mg/kg, ip measured after 30 mins by thermometer (reference value: 0.16 to 0.33 degreeC); type: ADME, organism-based; conditions: in vivo, 0.5 h
Mus musculus [7] = assay: Effect on 8-OH-DPAT-induced hypothermia in Swiss albino mouse assessed as change in rectal body temperature at 20 mg/kg, ip pretreated with compound for 45 mins followed by 8-OH-DPAT challenge and measured after 30 min by thermometer (reference value: -1.36 to -1.12 degreeC); type: functional, organism-based; conditions: time 75.0 min
Mus musculus [8] = assay: Effect on 8-OH-DPAT-induced hypothermia in Swiss albino mouse assessed as change in rectal body temperature at 10 mg/kg, ip pretreated with compound for 45 mins followed by 8-OH-DPAT challenge and measured after 15 min by thermometer (reference value: -1.82 to -1.66 degreeC); type: functional, organism-based; conditions: time 60.0 min
[9] = Effect on body temperature in Swiss Albino mouse assessed as rectal body temperature at 10 mg/kg, ip measured after 120 mins by thermometer (reference value: 0.15 to 1.11 degreeC); type: organism-based; conditions: in vivo, 2 h
Mus musculus [10] = assay: Antipsychotic activity Swiss Albino mouse assessed as inhibition of DOI-induced head twitching by measuring number of episodes at 2.5 mg/kg, ip administered 30 mins prior to DOI stimulation (reference value: 19.63 to 19.88); type: functional; conditions: 0.5 h
Procedure, shortened: (§2)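 Male Albino Swiss mice (24–28 g) were habituated to sawdust-lined cages 20 min before the first treatment. Compounds were suspended in 1% aqueous Tween 80 and given i.p. 30 min before (±)-DOI, 2.5 mg/kg i.p. in aqueous solution. Head twitches were counted blind over 20 min, n=8 per group, mean ± SEM, one-way ANOVA with Dunnett's test.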

Mus musculus [11] = assay: Effect on 8-OH-DPAT-induced hypothermia in Swiss albino mouse assessed as change in rectal body temperature at 20 mg/kg, ip pretreated with compound for 45 mins followed by 8-OH-DPAT challenge and measured after 45 min by thermometer (reference value: -1.04 to -0.78 degreeC); type: functional, organism-based; conditions: time 90.0 min
[12] = Effect on body temperature in Swiss Albino mouse assessed as rectal body temperature at 10 mg/kg, ip measured after 90 mins by thermometer (reference value: 0.18 to 0.63 degreeC); type: ADME, organism-based; conditions: in vivo, 1.5 h
[13] = Effect on body temperature in Swiss Albino mouse assessed as rectal body temperature at 20 mg/kg, ip measured after 90 mins by thermometer (reference value: 0.18 to 0.63 degreeC); type: ADME, organism-based; conditions: in vivo, 1.5 h
Mus musculus [14] = assay: Antipsychotic activity Swiss Albino mouse assessed as inhibition of DOI-induced head twitching by measuring number of episodes at 5 mg/kg, ip administered 30 mins prior to DOI stimulation (reference value: 19.63 to 19.88); type: functional; conditions: 0.5 h; procedure, shortened: as §2
[15] = biological target: Dopamine D2 receptor and Serotonin 2a receptor (D2 and 5HT2a) (Rattus norvegicus) (UniProt P61169+P14842); assay: Ratio of pKi for displacement of [3H]-ketanserin from rat cerebral cortex 5HT2A receptor measured after 20 mins by liquid scintillation counter method to pKi for displacement of [3H] Spiperone from rat striatum dopamine D2 receptor measured after 30 mins by liquid scintillation counter method
Chain of Dopamine D2 receptor and Serotonin 2a receptor (D2 and 5HT2a) (Rattus norvegicus) (P14842 whole entry, looked up): as the sequence (P14842 whole entry) above
Chain of Dopamine D2 receptor and Serotonin 2a receptor (D2 and 5HT2a) (Rattus norvegicus) (P61169 whole entry, looked up): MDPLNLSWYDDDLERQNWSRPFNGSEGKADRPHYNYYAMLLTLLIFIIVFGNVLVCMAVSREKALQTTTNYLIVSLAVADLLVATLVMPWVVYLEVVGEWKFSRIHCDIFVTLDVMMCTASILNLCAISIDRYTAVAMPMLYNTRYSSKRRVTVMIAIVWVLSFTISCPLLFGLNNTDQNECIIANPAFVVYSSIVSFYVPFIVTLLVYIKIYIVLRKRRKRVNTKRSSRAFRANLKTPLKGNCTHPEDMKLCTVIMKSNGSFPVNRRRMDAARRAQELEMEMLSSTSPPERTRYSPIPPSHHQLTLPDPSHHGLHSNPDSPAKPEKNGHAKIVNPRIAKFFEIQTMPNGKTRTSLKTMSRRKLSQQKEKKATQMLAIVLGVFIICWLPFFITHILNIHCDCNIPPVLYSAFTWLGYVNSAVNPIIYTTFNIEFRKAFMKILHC
Procedure, shortened: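 Ratio of pKi values, 5-HT2A over D2, computed from competition radioligand binding in rat brain tissue.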

Mus musculus [16] = assay: Effect on 8-OH-DPAT-induced hypothermia in Swiss albino mouse assessed as change in rectal body temperature at 20 mg/kg, ip pretreated with compound for 45 mins followed by 8-OH-DPAT challenge and measured after 15 min by thermometer (reference value: -1.82 to -1.66 degreeC); type: functional, organism-based; conditions: time 60.0 min
[17] = Effect on 8-OH-DPAT-induced lower lip retraction in Wistar rat at 10 mg/kg, ip pretreated with compound for 45 mins followed by 8-OH-DPAT challenge and measured after 15 mins (reference value: 2.7 to 2.8); type: functional; conditions: time 60 min, 1 h
[18] = Effect on 8-OH-DPAT-induced lower lip retraction in Wistar rat at 20 mg/kg, ip pretreated with compound for 45 mins followed by 8-OH-DPAT challenge and measured after 15 mins (reference value: 2.7 to 2.8); type: functional; conditions: time 60 min, 1 h
Mus musculus [19] = assay: Effect on 8-OH-DPAT-induced hypothermia in Swiss albino mouse assessed as change in rectal body temperature at 10 mg/kg, ip pretreated with compound for 45 mins followed by 8-OH-DPAT challenge and measured after 60 min by thermometer (reference value: -0.66 to -0.5 degreeC); type: functional, organism-based; conditions: time 105.0 min
Mus musculus [20] = assay: Antipsychotic activity Swiss Albino mouse assessed as inhibition of DOI-induced head twitching by measuring number of episodes at 10 mg/kg, ip administered 30 mins prior to DOI stimulation (reference value: 19.63 to 19.88); type: functional; conditions: 0.5 h; procedure, shortened: as §2
Mus musculus [21] = assay: Effect on 8-OH-DPAT-induced hypothermia in Swiss albino mouse assessed as change in rectal body temperature at 10 mg/kg, ip pretreated with compound for 45 mins followed by 8-OH-DPAT challenge and measured after 30 min by thermometer (reference value: -1.36 to -1.12 degreeC); type: functional, organism-based; conditions: time 75.0 min
[22] = Half life in pooled human liver microsomes assessed as parent compound remaining at 2.5 uM measured up to 45 mins in presence of NADPH by LC-MS analysis; type: ADME, Microsome
Procedure, shortened: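 Compound at 2.5 μM (added from 100 μM stock in 50/50 acetonitrile/water) with 1 mg/mL pooled human liver microsomes and 250 μM NADPH in 0.1 M potassium phosphate pH 7.4 at 37 °C after 5-min preincubation. Sampled at 5, 10, 15, 30, 45 min into ice-cold acetonitrile with atropine internal standard; parent quantified by LC-MS (ESI+, [M+H]+); no-NADPH controls; half-time derived.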

[23] = Effect on body temperature in Swiss Albino mouse assessed as rectal body temperature at 10 mg/kg, ip measured after 60 mins by thermometer (reference value: 0.33 to 0.61 degreeC); type: ADME, organism-based; conditions: in vivo, 1 h
[24] = Effect on body temperature in Swiss Albino mouse assessed as rectal body temperature at 10 mg/kg, ip measured after 30 mins by thermometer (reference value: 0.16 to 0.33 degreeC); type: organism-based; conditions: in vivo, 0.5 h
[25] = Effect on body temperature in Swiss Albino mouse assessed as rectal body temperature at 20 mg/kg, ip measured after 60 mins by thermometer (reference value: 0.33 to 0.61 degreeC); type: ADME, organism-based; conditions: in vivo, 1 h

Chain of D(2) dopamine receptor (P61169 whole entry): as the sequence (P61169 whole entry, looked up) above

Compound: O=C(NC1CC2CCC(C1)N2Cc1ccc(C(F)(F)F)cc1)c1ccc2ccccc2c1 (stereo not given)
- Ki (D(2) dopamine receptor): 629 nM
- Ki [1]: 2000 nM
- Ki [2]: > 10000 nM

Compound: O=C(NC1CC2CCC(C1)N2Cc1ccc(Br)cc1)c1ccc2ccccc2c1 (stereo not given)
- Ki (D(2) dopamine receptor): 4.5 nM
- Ki [1]: 230 nM
- Ki [2]: 326 nM

Compound: Cc1ccccc1CN1C2CCC1CC(NC(=O)c1ccc3ccccc3c1)C2 (stereo not given)
- Ki (D(2) dopamine receptor): 118 nM
- Ki [1]: 193 nM
- Ki [2]: 1290 nM

Compound: O=C(NC1CC2CCC(C1)N2Cc1ccccc1C(F)(F)F)c1ccc2ccccc2c1 (stereo not given)
- Ki (D(2) dopamine receptor): 537 nM
- Ki [1]: 476 nM
- Ki [2]: 102 nM

Compound: O=C(NC1CC2CCC(C1)N2Cc1ccccn1)c1ccc2ccccc2c1 (stereo not given)
- Ki (D(2) dopamine receptor): 2200 nM
- Ki [1]: 315 nM
- Ki [2]: 589 nM

Compound: Cc1ccc(CN2C3CCC2CC(NC(=O)c2ccc4ccccc4c2)C3)cc1 (stereo not given)
- Ki (D(2) dopamine receptor): 0.4 nM
- Ki [1]: 728 nM
- Ki [2]: 854 nM

Compound: O=C(NC1CC2CCC(C1)N2Cc1cccnc1)c1ccc2ccccc2c1 (stereo not given)
- Ki (D(2) dopamine receptor): 2400 nM
- Ki [1]: 485 nM
- Ki [2]: 484 nM

Compound: COc1cccc(CN2C3CCC2CC(NC(=O)c2ccc4ccccc4c2)C3)c1 (stereo not given)
- deltaT (Mus musculus [3]): -0.97 °C
- deltaT (Mus musculus [4]): -0.87 °C
- deltaT [5]: 1.26 °C
- deltaT [6]: -0.1 °C
- deltaT (Mus musculus [7]): -1.65 °C
- deltaT (Mus musculus [8]): -1.52 °C
- deltaT [9]: 0.7 °C
- Activity (Mus musculus [10]): 16.63
- deltaT (Mus musculus [11]): -1.33 °C
- deltaT [12]: 0.17 °C
- Ki (D(2) dopamine receptor): 25.7 nM
- deltaT [13]: 0.81 °C
- Activity (Mus musculus [14]): 14.25
- Ki [1]: 213 nM
- Ratio pKi [15]: 0.81
- deltaT (Mus musculus [16]): -1.25 °C
- Activity [17]: 2.4
- Ki [2]: 663 nM
- Activity [18]: 2.5
- deltaT (Mus musculus [19]): -0.6 °C
- Activity (Mus musculus [20]): 9.88
- deltaT (Mus musculus [21]): -1.32 °C
- half-life at 2.5 µM [22]: 42.9 min
- deltaT [23]: 0.03 °C
- deltaT [24]: -0.03 °C
- deltaT [25]: 0.57 °C

Compound: O=C(NC1CC2CCC(C1)N2Cc1ccccc1F)c1ccc2ccccc2c1 (stereo not given)
- Ki (D(2) dopamine receptor): 715 nM
- Ki [1]: 365 nM
- Ki [2]: 106 nM
